Results reported in ChEMBL document CHEMBL1149273, “Calcitriol derivatives with two different side chains at C-20. II. Diastereoselective syntheses of the metabolically produced 24(R)-hydroxygemini” (J Med Chem, 2004).

Assays:
[1] = Inhibition of INFgamma release in MLR cells relative to calcitriol; assay type: functional, Homo sapiens
Mus musculus [2] = assay: Effect on calcium level in mouse at 30 […] after four diurnal doses; assay type: functional, organism-based
Outline: (§1)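 Mice received four diurnal administrations of drug in Miglyol vehicle, with vehicle-dosed controls, across a series of dose levels. Calcium levels (mg/dL) were then measured and reported with standard errors. The […] was assigned from these calcium levels.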

Mus musculus [3] = assay: Effect on calcium level in mouse at 1 […] after four diurnal doses; assay type: functional, organism-based; outline: as §1
Mus musculus [4] = assay: Effect on calcium level in mouse at 100 […] after four diurnal doses; assay type: functional, organism-based; outline: as §1
Mus musculus [5] = assay: Effect on calcium level in mouse at 3 […] after four diurnal doses; assay type: functional, organism-based; outline: as §1
[6] = Maximum tolerated dose in mouse; assay type: ADME, organism-based; conditions: in vivo
Mus musculus [7] = assay: Effect on calcium level in mouse at 10 […] after four diurnal doses; assay type: functional, organism-based; outline: as §1
[8] = Inhibition of INFgamma release in MLR cells; assay type: functional, cell-based; conditions: Homo sapiens
Mus musculus [9] = assay: Effect on calcium level in mouse at 0.3 ug/kg after four diurnal doses
Kidney = assay: Metabolic stability in rat kidney perfusate; assay type: ADME, tissue-based

SMILES	Ratio IC50 [1]	Calcium level (Mus musculus [2]) [mg/dL]	Calcium level (Mus musculus [3]) [mg/dL]	Calcium level (Mus musculus [4]) [mg/dL]	Calcium level (Mus musculus [5]) [mg/dL]	MTD [6] [µg/kg]	Calcium level (Mus musculus [7]) [mg/dL]	IC50 [8] [nM]	Calcium level (Mus musculus [9]) [mg/dL]	Stability (Kidney) [%]
CC(C)(O)CCC[C@H](CC[C@@H](O)C(C)(C)O)[C@H]1CC[C@H]2/C(=C/C=C3C[C@@H](O)C[C@H](O)C3)CCC[C@]12C	31	9.77	9.63	10.8	9.37	30	9.57	0.781		
C=C1/C(=C\C=C2/CCC[C@]3(C)[C@@H]([C@H](CCCC(C)(C)O)CC[C@@H](O)C(C)(C)O)CC[C@@H]23)C[C@@H](O)C[C@@H]1O	2.5		9.7		9.73	3		0.08	9.6	
CC(C)(O)CCCC(CCCC(C)(C)O)[C@H]1CC[C@H]2/C(=C/C=C3C[C@@H](O)C[C@H](O)C3)CCC[C@]12C	1.8	16.5			10	3	12.5	0.044		80
C=C1/C(=C\C=C2/CCC[C@]3(C)[C@@H]([C@@H](CCCC(C)(C)O)CC[C@@H](O)C(C)(C)O)CC[C@@H]23)C[C@@H](O)C[C@@H]1O	18		9.73		9.63	3		0.579	9.8	
C=C1/C(=C\C=C2/CCC[C@]3(C)[C@@H]([C@H](C)CCCC(C)(C)O)CC[C@@H]23)C[C@@H](O)C[C@@H]1O [CALCITRIOL]										< 50
CC(C)(O)CCC[C@@H](CC[C@@H](O)C(C)(C)O)[C@H]1CC[C@H]2/C(=C/C=C3C[C@@H](O)C[C@H](O)C3)CCC[C@]12C	160	9.43	9.53	9.57	9.9	> 100	9.43	3.86		
C=C1/C(=C\C=C2/CCC[C@]3(C)[C@@H](C(CCCC(C)(C)O)CCCC(C)(C)O)CC[C@@H]23)C[C@@H](O)C[C@@H]1O	0.1		11.1		12.3	< 1	16.7	0.004		80
